{
  "source": "ChEMBL document CHEMBL1127344",
  "about": "“Tridentate ligands containing the SNS donor atom set as a novel backbone for the development of technetium brain-imaging agents” (J Med Chem, 1994)",
  "key": {"Rattus norvegicus [1]": {"organism": "Rattus norvegicus", "assay": "Tested for biodistribution of compound at 30 min in rat stomach", "format": "ADME, organism-based", "settings": "in vivo, 0.5 h"}, "Mus musculus [2]": {"organism": "Mus musculus", "assay": "Tested for biodistribution of compound at 5 min in mice brain", "format": "ADME, organism-based", "settings": "in vivo", "method_in_brief": "(§1)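 Male Swiss albino mice, at least five per group, received HPLC-purified 99mTc complex by tail vein. The complex was reconstituted in 50% methanol (0.1 mL, 2-3 μCi). Mice were killed by cardiectomy under light ether at 1-60 min pi. Organs were weighed and γ-counted against a 1% injected-dose standard to give % dose/organ. Blood and muscle were taken as 7% and 43% of body weight.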"}, "Mus musculus [3]": {"organism": "Mus musculus", "assay": "Tested for biodistribution of compound at 5 min in mice heart", "format": "ADME, organism-based", "settings": "in vivo", "method_in_brief": "as §1"}, "Mus musculus [4]": {"organism": "Mus musculus", "assay": "Tested for biodistribution of compound at 5 min in mice intestine", "format": "ADME, organism-based", "settings": "in vivo", "method_in_brief": "as §1"}, "Mus musculus [5]": {"organism": "Mus musculus", "assay": "Tested for biodistribution of compound at 5 min in mice kidney", "format": "ADME, organism-based", "settings": "in vivo", "method_in_brief": "as §1"}, "Mus musculus [6]": {"organism": "Mus musculus", "assay": "Tested for biodistribution of compound at 5 min in mice liver", "format": "ADME, organism-based", "settings": "in vivo", "method_in_brief": "as §1"}, "Mus musculus [7]": {"organism": "Mus musculus", "assay": "Tested for biodistribution of compound at 10 min in mice stomach", "format": "ADME, organism-based", "settings": "in vivo", "method_in_brief": "(§2)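 Male Swiss albino mice, at least five per group, received 0.1 mL (2-3 μCi) of HPLC-purified 99mTc complex reconstituted in 50% methanol by tail vein. They were killed by cardiectomy under light ether anesthesia at set times (1-60 min pi). Organs were weighed and γ-counted against a 1% injected-dose standard to give % dose/organ. Blood and muscle were taken as 7% and 43% of body weight.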"}, "Mus musculus [8]": {"organism": "Mus musculus", "assay": "Tested for biodistribution of compound at 10 min in mice urine", "format": "ADME, organism-based", "settings": "in vivo", "method_in_brief": "as §2"}, "Rattus norvegicus [9]": {"organism": "Rattus norvegicus", "assay": "Tested for biodistribution of compound at 10 min in rat blood", "format": "ADME, organism-based", "settings": "in vivo", "method_in_brief": "(§3)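 Wistar rats under ether anesthesia were dosed through the femoral vein with 0.1 mL of 99mTc complex (3-6 μCi) and dissected 5-60 min pi. Tissue radioactivity was γ-counted against a 1% injected-dose standard and expressed as % dose/organ. Blood and muscle were calculated from sample weight assuming 7% and 43% of body weight.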"}, "Rattus norvegicus [10]": {"organism": "Rattus norvegicus", "assay": "Tested for biodistribution of compound at 10 min in rat brain", "format": "ADME, organism-based", "settings": "in vivo", "method_in_brief": "as §3"}, "Rattus norvegicus [11]": {"organism": "Rattus norvegicus", "assay": "Tested for biodistribution of compound at 10 min in rat heart", "format": "ADME, organism-based", "settings": "in vivo", "method_in_brief": "as §3"}, "Rattus norvegicus [12]": {"organism": "Rattus norvegicus", "assay": "Tested for biodistribution of compound at 10 min in rat intestine", "format": "ADME, organism-based", "settings": "in vivo", "method_in_brief": "as §3"}, "Mus musculus [13]": {"organism": "Mus musculus", "assay": "Tested for biodistribution of compound at 5 min in mice muscle", "format": "ADME, organism-based, Muscle tissue", "settings": "in vivo", "method_in_brief": "as §1"}, "Mus musculus [14]": {"organism": "Mus musculus", "assay": "Tested for biodistribution of compound at 5 min in mice stomach", "format": "ADME, organism-based", "settings": "in vivo", "method_in_brief": "as §1"}, "Mus musculus [15]": {"organism": "Mus musculus", "assay": "Tested for biodistribution of compound at 10 min in mice spleen", "format": "ADME, organism-based", "settings": "in vivo", "method_in_brief": "as §2"}, "Mus musculus [16]": {"organism": "Mus musculus", "assay": "Tested for biodistribution of compound at 1 min in mice brain", "format": "ADME, organism-based", "settings": "in vivo", "method_in_brief": "as §2"}, "Mus musculus [17]": {"organism": "Mus musculus", "assay": "Tested for biodistribution of compound at 1 min in mice heart", "format": "ADME, organism-based", "settings": "in vivo", "method_in_brief": "as §2"}, "Mus musculus [18]": {"organism": "Mus musculus", "assay": "Tested for biodistribution of compound at 1 min in mice intestine", "format": "ADME, organism-based", "settings": "in vivo", "method_in_brief": "as §2"}, "Mus musculus [19]": {"organism": "Mus musculus", "assay": "Tested for biodistribution of compound at 1 min in mice kidney", "format": "ADME, organism-based", "settings": "in vivo", "method_in_brief": "as §2"}, "Mus musculus [20]": {"organism": "Mus musculus", "assay": "Tested for biodistribution of compound at 1 min in mice liver", "format": "ADME, organism-based", "settings": "in vivo", "method_in_brief": "as §2"}, "Mus musculus [21]": {"organism": "Mus musculus", "assay": "Tested for biodistribution of compound at 1 min in mice lungs", "format": "ADME, organism-based, Lung", "settings": "in vivo", "method_in_brief": "as §2"}, "Mus musculus [22]": {"organism": "Mus musculus", "assay": "Tested for biodistribution of compound at 1 min in mice muscle", "format": "ADME, organism-based, Muscle tissue", "settings": "in vivo", "method_in_brief": "as §2"}, "Mus musculus [23]": {"organism": "Mus musculus", "assay": "Tested for biodistribution of compound at 1 min in mice spleen", "format": "ADME, organism-based", "settings": "in vivo", "method_in_brief": "as §2"}, "Mus musculus [24]": {"organism": "Mus musculus", "assay": "Tested for biodistribution of compound at 10 min in mice heart", "format": "ADME, organism-based", "settings": "in vivo", "method_in_brief": "as §2"}, "Mus musculus [25]": {"organism": "Mus musculus", "assay": "Tested for biodistribution of compound at 10 min in mice liver", "format": "ADME, organism-based", "settings": "in vivo", "method_in_brief": "as §2"}, "Mus musculus [26]": {"organism": "Mus musculus", "assay": "Tested for biodistribution of compound at 10 min in mice lungs", "format": "ADME, organism-based, Lung", "settings": "in vivo", "method_in_brief": "as §2"}, "Mus musculus [27]": {"organism": "Mus musculus", "assay": "Tested for biodistribution of compound at 10 min in mice muscle", "format": "ADME, organism-based, Muscle tissue", "settings": "in vivo", "method_in_brief": "as §2"}, "Mus musculus [28]": {"organism": "Mus musculus", "assay": "Tested for biodistribution of compound at 5 min in mice spleen", "format": "ADME, organism-based", "settings": "in vivo", "method_in_brief": "as §1"}, "Rattus norvegicus [29]": {"organism": "Rattus norvegicus", "assay": "Tested for biodistribution of compound at 5 min in rat s. intestine", "format": "ADME, organism-based", "settings": "in vivo"}, "Rattus norvegicus [30]": {"organism": "Rattus norvegicus", "assay": "Tested for biodistribution of compound at 60 min in rat stomach", "format": "ADME, organism-based", "settings": "in vivo, 1 h"}, "Rattus norvegicus [31]": {"organism": "Rattus norvegicus", "assay": "Tested for biodistribution of compound at 10 min in rat muscle", "format": "ADME, organism-based, Muscle tissue", "settings": "in vivo", "method_in_brief": "as §3"}, "Mus musculus [32]": {"organism": "Mus musculus", "assay": "Tested for biodistribution of compound at 30 min in mice spleen", "format": "ADME, organism-based", "settings": "in vivo, 0.5 h", "method_in_brief": "as §2"}, "Mus musculus [33]": {"organism": "Mus musculus", "assay": "Tested for biodistribution of compound at 5 min in mice blood", "format": "ADME, organism-based", "settings": "in vivo", "method_in_brief": "as §1"}, "Mus musculus [34]": {"organism": "Mus musculus", "assay": "Tested for biodistribution of compound at 1 min in mice stomach", "format": "ADME, organism-based", "settings": "in vivo", "method_in_brief": "as §2"}},
  "data": [
    {"substance": "[4-methoxythio)phenolato][N,N-bis(2-mercaptoethyl)-N',N'-diethylethylenediamine] oxotechnetium", "values": [
      {"measurement": "Dose/organ", "setting": "Rattus norvegicus [1]", "result": 2.19, "unit": "%"},
      {"measurement": "Dose/organ", "setting": "Mus musculus [2]", "result": 3.01, "unit": "%"},
      {"measurement": "Dose/organ", "setting": "Mus musculus [3]", "result": 0.74, "unit": "%"},
      {"measurement": "Dose/organ", "setting": "Mus musculus [4]", "result": 8.31, "unit": "%"},
      {"measurement": "Dose/organ", "setting": "Mus musculus [5]", "result": 3.14, "unit": "%"},
      {"measurement": "Dose/organ", "setting": "Mus musculus [6]", "result": 10.73, "unit": "%"},
      {"measurement": "Dose/organ", "setting": "Mus musculus [7]", "result": 1.2, "unit": "%"},
      {"measurement": "Dose/organ", "setting": "Mus musculus [8]", "result": 1.1, "unit": "%"},
      {"measurement": "Dose/organ", "setting": "Rattus norvegicus [9]", "result": 17.72, "unit": "%"},
      {"measurement": "Dose/organ", "setting": "Rattus norvegicus [10]", "result": 1.16, "unit": "%"},
      {"measurement": "Dose/organ", "setting": "Rattus norvegicus [11]", "result": 0.51, "unit": "%"},
      {"measurement": "Dose/organ", "setting": "Rattus norvegicus [12]", "result": 2.7, "unit": "%"},
      {"measurement": "Dose/organ", "setting": "Mus musculus [13]", "result": 24.17, "unit": "%"},
      {"measurement": "Dose/organ", "setting": "Mus musculus [14]", "result": 0.96, "unit": "%"},
      {"measurement": "Dose/organ", "setting": "Mus musculus [15]", "result": 0.36, "unit": "%"},
      {"measurement": "Dose/organ", "setting": "Mus musculus [16]", "result": 3.56, "unit": "%"},
      {"measurement": "Dose/organ", "setting": "Mus musculus [17]", "result": 3.6, "unit": "%"},
      {"measurement": "Dose/organ", "setting": "Mus musculus [18]", "result": 2.61, "unit": "%"},
      {"measurement": "Dose/organ", "setting": "Mus musculus [19]", "result": 1.7, "unit": "%"},
      {"measurement": "Dose/organ", "setting": "Mus musculus [20]", "result": 1.96, "unit": "%"},
      {"measurement": "Dose/organ", "setting": "Mus musculus [21]", "result": 27.19, "unit": "%"},
      {"measurement": "Dose/organ", "setting": "Mus musculus [22]", "result": 17.26, "unit": "%"},
      {"measurement": "Dose/organ", "setting": "Mus musculus [23]", "result": 0.03, "unit": "%"},
      {"measurement": "Dose/organ", "setting": "Mus musculus [24]", "result": 0.46, "unit": "%"},
      {"measurement": "Dose/organ", "setting": "Mus musculus [25]", "result": 14.14, "unit": "%"},
      {"measurement": "Dose/organ", "setting": "Mus musculus [26]", "result": 9.78, "unit": "%"},
      {"measurement": "Dose/organ", "setting": "Mus musculus [27]", "result": 16.49, "unit": "%"},
      {"measurement": "Dose/organ", "setting": "Mus musculus [28]", "result": 0.28, "unit": "%"},
      {"measurement": "Dose/organ", "setting": "Rattus norvegicus [29]", "result": 5.96, "unit": "%"},
      {"measurement": "Dose/organ", "setting": "Rattus norvegicus [30]", "result": 2.05, "unit": "%"},
      {"measurement": "Dose/organ", "setting": "Rattus norvegicus [31]", "result": 27.89, "unit": "%"},
      {"measurement": "Dose/organ", "setting": "Mus musculus [32]", "result": 0.38, "unit": "%"},
      {"measurement": "Dose/organ", "setting": "Mus musculus [33]", "result": 2.02, "unit": "%"},
      {"measurement": "Dose/organ", "setting": "Mus musculus [34]", "result": 0.15, "unit": "%"}
    ]}
  ]
}
